From ChEMBL document CHEMBL4354812, “N-Benzyl/Aryl Substituted Tryptanthrin as Dual Inhibitors of Indoleamine 2,3-Dioxygenase and Tryptophan 2,3-Dioxygenase” (J Med Chem, 2019)
Activity calls are given as the source filed them. No cut-off for these calls is given here.

Legend:
[1] = target: T1, Indoleamine 2,3-dioxygenase 1 (Homo sapiens, UniProt P14902); experiment: Uncompetitive inhibition of recombinant human IDO1 expressed in Escherichia coli BL21 cells assessed inhibition constant using varying concentration of L-tryptophan as substrate by Dixon plot analysis
Outline: (§1)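 Enzymatic assays of the kynurenine-forming reaction were run with varying L-Trp. Ki was derived by plotting [S]/V against inhibitor concentration [I], with inhibition type assigned from the graphical pattern.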
Target sequence in this assay (P14902 whole entry): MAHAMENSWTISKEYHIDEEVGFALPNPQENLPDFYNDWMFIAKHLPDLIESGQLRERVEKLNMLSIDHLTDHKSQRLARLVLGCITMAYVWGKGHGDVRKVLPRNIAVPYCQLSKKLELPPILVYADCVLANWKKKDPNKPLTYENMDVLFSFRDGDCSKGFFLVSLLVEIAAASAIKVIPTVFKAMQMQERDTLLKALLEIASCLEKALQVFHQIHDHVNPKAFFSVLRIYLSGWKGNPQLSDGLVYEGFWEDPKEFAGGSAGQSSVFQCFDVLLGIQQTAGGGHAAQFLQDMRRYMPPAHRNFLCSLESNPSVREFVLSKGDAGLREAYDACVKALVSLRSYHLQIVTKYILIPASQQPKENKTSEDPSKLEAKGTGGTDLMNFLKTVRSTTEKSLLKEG

[2] = target: T2, Tryptophan 2,3-dioxygenase (Homo sapiens, UniProt P48775); experiment: Inhibition of human TDO transfected in HEK293 cells assessed as reduction in kynurenine production using L-tryptophan as substrate incubated for 12 hrs; format: cell-based
Outline: (§2)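 U87 MG cells (hIDO2) or HEK293 cells (hTDO) were transiently transfected at 80% confluence, with empty vector as control. After 18 h, cells were seeded 2.5 × 10⁴/well in medium with 200 μM L-Trp. Compound serial dilutions were added after a further 6 h (IDO2) or 12 h (TDO). Reactions were stopped 24 h (IDO2) or 8 h (TDO) later with TCA, heated 65 °C 15 min, and Kyn read with DMAB at 492 nm. IC50 by nonlinear regression.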
Target sequence in this assay (P48775 whole entry): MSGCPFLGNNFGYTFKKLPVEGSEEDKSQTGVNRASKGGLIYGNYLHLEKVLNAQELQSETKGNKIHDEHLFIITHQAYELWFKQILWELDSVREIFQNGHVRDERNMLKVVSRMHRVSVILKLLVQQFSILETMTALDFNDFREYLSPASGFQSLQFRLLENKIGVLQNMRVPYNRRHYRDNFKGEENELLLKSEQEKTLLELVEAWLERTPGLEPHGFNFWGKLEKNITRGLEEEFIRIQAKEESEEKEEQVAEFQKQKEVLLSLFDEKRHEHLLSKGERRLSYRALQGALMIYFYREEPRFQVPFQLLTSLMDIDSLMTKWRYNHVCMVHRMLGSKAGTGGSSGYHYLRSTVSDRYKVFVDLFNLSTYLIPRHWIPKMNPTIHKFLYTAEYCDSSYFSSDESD

[3] = target: T1, Indoleamine 2,3-dioxygenase 1; experiment: Inhibition of IDO1 in IFN-gamma stimulated human HeLa cells assessed as reduction in kynurenine production incubated for 18 hrs; format: cell-based
Outline: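 HeLa cells were seeded 25 000/well overnight, then exposed to inhibitor dilutions with 100 ng/mL human IFN-γ (final) for 18 h at 37 °C. Medium was treated with TCA at 50 °C for 30 min to hydrolyze NFK to Kyn. Kyn was read with 2% DMAB at 492 nm. IC50 by nonlinear regression.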
Target sequence in this assay (P14902 whole entry): as the sequence (P14902 whole entry) above

[4] = target: T3, Indoleamine 2,3-dioxygenase 2 (Homo sapiens, UniProt Q6ZQW0); experiment: Inhibition of human IDO2 transfected in human U87MG cells assessed as reduction in kynurenine production using L-tryptophan as substrate incubated with for 6 hrs; format: cell-based; outline: as §2
T3 sequence (Q6ZQW0 whole entry): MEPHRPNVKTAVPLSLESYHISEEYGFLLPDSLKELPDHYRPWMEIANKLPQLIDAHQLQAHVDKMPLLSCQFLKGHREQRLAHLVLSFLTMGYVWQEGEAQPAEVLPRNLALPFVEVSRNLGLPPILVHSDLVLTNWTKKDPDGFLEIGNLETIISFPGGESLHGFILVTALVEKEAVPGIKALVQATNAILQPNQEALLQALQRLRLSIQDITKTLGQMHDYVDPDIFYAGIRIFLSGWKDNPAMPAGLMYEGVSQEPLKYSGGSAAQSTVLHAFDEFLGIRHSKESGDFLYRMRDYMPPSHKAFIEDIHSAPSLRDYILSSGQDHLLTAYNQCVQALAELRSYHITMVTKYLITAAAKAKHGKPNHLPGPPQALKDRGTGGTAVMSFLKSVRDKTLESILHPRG

[5] = target: T2, Tryptophan 2,3-dioxygenase; experiment: Uncompetitive inhibition of recombinant human TDO expressed in Escherichia coli BL21 (DE3) assessed as assessed as inhibition constant using varying concentration of L-tryptophan as substrate by Dixon plot analysis; outline: as §1
Target sequence in this assay (P48775 whole entry): as the sequence (P48775 whole entry) above

[6] = target: T3, Indoleamine 2,3-dioxygenase 2; experiment: Noncompetitive inhibition of C-terminal His6-tagged human IDO2 (14 to 420 residues) expressed in Escherichia coli BL21 (DE3) assessed as inhibition constant using varying concentration of L-tryptophan as substrate by Dixon plot analysis; outline: as §1
[7] = target: T2, Tryptophan 2,3-dioxygenase; experiment: Inhibition of recombinant human TDO expressed in Escherichia coli BL21 (DE3) assessed as reduction in conversion of L-tryptophan to N-formyl kynurenine using L-tryptophan as substrate after 30 mins by methylene blue assay
Target sequence in this assay (P48775 whole entry): as above

[8] = target: T3, Indoleamine 2,3-dioxygenase 2; experiment: Inhibition of C-terminal His6-tagged human IDO2 (14 to 420 residues) expressed in Escherichia coli BL21 (DE3) assessed as reduction in conversion of L-tryptophan to N-formyl kynurenine using L-tryptophan as substrate after 30 mins by methylene blue dye based microplate reader analysis
Outline: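 Recombinant enzyme with L-Trp substrate, ascorbic acid 40 mM, methylene blue 20 μM and catalase 200 μg/mL in potassium phosphate buffer. Conditions were pH 7.0 with 400 μM L-Trp for TDO, and pH 7.5 with 30 mM L-Trp for IDO2. Reaction ran 30 min at 37 °C, stopped with TCA, heated 65 °C 15 min. Kyn detected with DMAB at 492 nm. IC50 by nonlinear regression.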

Mus musculus [9] = experiment: In vivo blockade of kynurenine pathway in Kunming mouse implanted with mouse H22 cells assessed as increase in tryptophan level in serum at 100 mg/kg, po qd for 2 weeks by HPLC analysis; format: functional, organism-based
Outline: (§3)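 H22 tumor-bearing Kunming mice received oral dosing once daily in 0.5% CMC-Na for 2 weeks. Serum Trp and Kyn were measured by HPLC on a C18 column with 15 mM sodium acetate (pH 3.6) containing 4% acetonitrile, UV detection at 280 and 360 nm. Kyn/Trp ratio calculated. n = 9–10/group.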

[10] = test system: Lewis lung carcinoma cell line; experiment: Antitumor activity against mouse LLC cells implanted in C57BL/6 mouse assessed as reduction in tumor volume at 100 mg/kg, po qd administered for 2 weeks and measured at 2 days interval during compound dosing relative to control; format: functional; design: scale not given: the % may be the effect or the level left
Outline: (§4)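 Tumor cells (LLC, or H22 ascites cells after two intraperitoneal passages in Kunming mice) injected sc into the right forelimb at 2 × 10⁶ per mouse, in female 6–8-week C57BL/6 or Kunming mice. Oral dosing once daily began at 5 mm tumor diameter and continued 2 weeks. Vehicle was 0.5% CMC-Na. Volume was read by caliper every 2 days as long × short²/2. Tumors were weighed at sacrifice. n = 9–10/group.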

[11] = target: T2, Tryptophan 2,3-dioxygenase; experiment: Binding affinity to human TDO assessed as change in spectral signal at 200 uM by CPMG NMR spectrometry analysis
Target sequence in this assay (P48775 whole entry, looked up): as the sequence (P48775 whole entry) above

[12] = target: T2, Tryptophan 2,3-dioxygenase; experiment: Binding affinity to human TDO at 200 uM by STD NMR spectrometry analysis
Target sequence in this assay (P48775 whole entry, looked up): as the sequence (P48775 whole entry) above

Mus musculus [13] = experiment: In vivo blockade of kynurenine pathway in Kunming mouse implanted with mouse H22 cells assessed as decrease in kynurenine level in serum at 100 mg/kg, po qd for 2 weeks by HPLC analysis; format: functional, organism-based; outline: as §3
H22 [14] = experiment: Antitumor activity against mouse H22 cells implanted in Kunming mouse assessed as reduction in tumor weight at 100 mg/kg, po qd administered for 2 weeks and measured post-treatment; format: functional, organism-based; outline: as §4
[15] = target: T4, Indoleamine 2,3-dioxygenase 2 (Homo sapiens) (UniProt Q6ZQW0); experiment: Binding affinity to human IDO2 assessed as change in spectral signal at 200 uM by CPMG NMR spectrometry analysis
T4 sequence (whole entry): T3 sequence (Q6ZQW0 whole entry)

[16] = target: T4, Indoleamine 2,3-dioxygenase 2 (Homo sapiens); experiment: Binding affinity to human IDO2 at 200 uM by STD NMR spectrometry analysis
[17] = test system: Lewis lung carcinoma cell line; experiment: Antitumor activity against mouse LLC cells implanted in C57BL/6 mouse assessed as reduction in tumor weight at 100 mg/kg, po qd administered for 2 weeks and measured post-treatment; format: functional, organism-based; outline: as §4
Homo sapiens = organism: Homo sapiens; experiment: Inhibition of IDO1/TDO in IFNgamma-treated human HeLa cells assessed as T cell proliferation at 1 uM measured after 2 days in presence of IL-2, anti-CD3 and IFN-gamma by CFSE dye based flow cytometry analysis (reference value: 11.7 %); design: scale not given: the % may be the effect or the level left
Outline: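 CFSE-labelled human PBMC lymphocytes (1 × 10⁶/well) were cocultured with HeLa cells (2 × 10⁵/well), a 5:1 ratio, in 150 U/mL IL-2, 100 ng/mL anti-CD3 and 60 ng/mL IFN-γ. Compound was tested at 40 nM, 200 nM, 500 nM or 1 μM. Proliferation was read by flow cytometry after 2 days, three independent experiments.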

H22 [18] = experiment: Antitumor activity against mouse H22 cells implanted in Kunming mouse assessed as reduction in tumor volume at 100 mg/kg, po qd administered for 2 weeks and measured at 2 days interval during compound dosing relative to control; format: functional; design: scale not given: the % may be the effect or the level left
Outline: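 H22 ascites cells (2 × 10⁶/mouse) passaged twice intraperitoneally in Kunming mice, diluted in saline, then implanted sc into the right forelimb (2 × 10⁶ cells). Therapy began once the tumor reached 5 mm diameter: oral dosing once daily in 0.5% CMC-Na, vehicle controls, for 2 weeks. Calipers every 2 days; volume = long × short²/2. n = 9−10 mice/group.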

[19] = target: T1, Indoleamine 2,3-dioxygenase 1; experiment: Inhibition of recombinant human IDO1 expressed in Escherichia coli BL21 cells assessed as reduction in conversion of L-tryptophan to N-formyl kynurenine using L-tryptophan as substrate after 30 mins by methylene blue dye based microplate reader analysis
Target sequence in this assay (P14902 whole entry): as the sequence (P14902 whole entry) above

[20] = target: T1, Indoleamine 2,3-dioxygenase 1; experiment: Competitive inhibition of recombinant human IDO1 expressed in Escherichia coli BL21 cells assessed as apparent inhibition constant using varying concentration of L-tryptophan as substrate by Dixon plot analysis
Target sequence in this assay (P14902 whole entry): as above

[21] = target: T3, Indoleamine 2,3-dioxygenase 2; experiment: Uncompetitive inhibition of C-terminal His6-tagged human IDO2 (14 to 420 residues) expressed in Escherichia coli BL21 (DE3) assessed as inhibition constant using varying concentration of L-tryptophan as substrate by Dixon plot analysis; outline: as §1
[22] = target: T1, Indoleamine 2,3-dioxygenase 1; experiment: Noncompetitive inhibition of recombinant human IDO1 expressed in Escherichia coli BL21 cells assessed inhibition constant using varying concentration of L-tryptophan as substrate by Dixon plot analysis; outline: as §1
Target sequence in this assay (P14902 whole entry): as above

[23] = target: T2, Tryptophan 2,3-dioxygenase; experiment: Mixed uncompetitive inhibition of recombinant human TDO expressed in Escherichia coli BL21 (DE3) assessed as inhibition constant using varying concentration of L-tryptophan as substrate by Dixon plot analysis; outline: as §1
Target sequence in this assay (P48775 whole entry): as the sequence (P48775 whole entry) above

[24] = target: T1, Indoleamine 2,3-dioxygenase 1; experiment: Binding affinity to heme in human IDO1 assessed as Soret band red shift from 405 nm to […] at 375 uM and pH 6.5 under normal atmospheric condition by UV-vis spectroscopy analysis
Target sequence in this assay (P14902 whole entry, looked up): as the sequence (P14902 whole entry) above

SMILES: CN(C)c1ccc2nc3n(c(=O)c2c1)-c1ccc(F)cc1C3=O
- Ki ([1]; read-out: Ki): 8.82 µM
- IC50 [2]: 270 nM
- IC50 ([3]; read-out: IC50): 590 nM
- IC50 [4]: 90.9 µM
- Ki [5]: 1240 nM
- Ki [6]: 45.3 µM
- IC50 [7]: 3.82 µM
- IC50 [8]: 91.3 µM

SMILES: Cn1cc(C[C@H](N)C(=O)O)c2ccccc21 [(L)-1-METHYLTRYPTOPHAN]
- Activity (Mus musculus [9]): inactive
- Activity [10]: 33.6%
- Activity [11]: inactive
- Activity [12]: inactive
- Activity (Mus musculus [13]): Active
- Activity (H22 [14]): Active
- Activity [15]: inactive
- Activity [16]: inactive
- Activity [17]: Active
- Activity (Homo sapiens): 15.8%
- Activity (H22 [18]): 15.8%

SMILES: O=C1c2cc(F)ccc2-n2c1nc1ccc(N3CCOCC3)cc1c2=O
- Ki [1]: Not Active
- IC50 [19]: Not Active
- Ki [20]: Not Active
- IC50 [2]: 500 nM
- Ki [21]: 39.1 µM
- IC50 ([3]; hela): Not Active
- IC50 [4]: 20.3 µM
- Ki [5]: 2360 nM
- IC50 [7]: 6.4 µM
- Ki [22]: Not Active
- IC50 [8]: 79.9 µM

SMILES: CN1CCN(Cc2ccc3nc4n(c(=O)c3c2)-c2ccccc2C4=O)CC1
- IC50 [2]: 180 nM
- IC50 ([3]; read-out: IC50): 180 nM
- Ki [23]: 420 nM

SMILES: CN(C)Cc1ccc2nc3n(c(=O)c2c1)-c1ccc(F)cc1C3=O
- IC50 [2]: 60 nM
- Ki [23]: 90 nM

SMILES: NS(=O)(=O)NCCNc1nonc1C(=NO)Nc1ccc(F)c(Br)c1 [EPACADOSTAT]
- IC50 [8]: 10.3 µM

SMILES: O=C1c2cc(F)ccc2-n2c1nc1ccc(CN3CCNCC3)cc1c2=O
- IC50 [2]: 90 nM
- Ki [5]: 120 nM

SMILES: CN1CCN(c2ccc3nc4n(c(=O)c3c2)-c2ccccc2C4=O)CC1
- Ki ([1]; read-out: Ki): 7.57 µM
- IC50 [2]: 470 nM
- Ki [21]: 48.7 µM
- IC50 ([3]; read-out: IC50): 2960 nM
- IC50 [4]: 48.7 µM
- Ki [5]: 18000 nM
- IC50 [7]: 6.75 µM
- IC50 [8]: 82.6 µM

SMILES: O=C1c2cc(F)ccc2-n2c1nc1ccc(N3CCNCC3)cc1c2=O
- Ki ([1]; read-out: Ki): 6.08 µM
- IC50 [2]: 290 nM
- Ki [21]: 36.9 µM
- IC50 ([3]; read-out: IC50): 760 nM
- IC50 [4]: 17.8 µM
- IC50 [7]: 3.15 µM
- Ki [23]: 670 nM
- IC50 [8]: 41.6 µM

SMILES: O=C1c2cc(F)ccc2-n2c1nc1ccc(CN3CCOCC3)cc1c2=O
- IC50 [2]: 70 nM
- Ki [5]: 340 nM

SMILES: CC(C)(C)OC(=O)N1CCN(Cc2ccc3nc4n(c(=O)c3c2)-c2ccc(F)cc2C4=O)CC1
- IC50 [2]: 70 nM
- Ki [23]: 130 nM

SMILES: NS(=O)(=O)NCCNc1nonc1/C(=N/O)Nc1ccc(F)c(Br)c1
- Activity [24]: Active

SMILES: O=C1c2cc(F)ccc2-n2c1nc1ccc(N3CCCCC3)cc1c2=O
- Ki ([1]; read-out: Ki): 4.34 µM
- IC50 [2]: 3700 nM
- Ki [21]: 26.8 µM
- IC50 ([3]; read-out: IC50): 2240 nM
- IC50 [4]: 22.2 µM
- Ki [5]: 1560 nM
- IC50 [7]: 10.1 µM
- IC50 [8]: 40.1 µM

SMILES: CN1CCN(c2ccc3nc4n(c(=O)c3c2)-c2ccc(F)cc2C4=O)CC1
- IC50 [2]: 250 nM
- IC50 ([3]; read-out: IC50): 1870 nM
- IC50 [4]: 79 µM
- Ki [6]: 19.9 µM
- IC50 [7]: 2.59 µM
- Ki ([22]; read-out: Ki): 6.92 µM
- Ki [23]: 170 nM
- IC50 [8]: 46.8 µM
